Our source for the IC50, concentration and Ki values is ChEMBL document CHEMBL1129302, “Quinazoline antifolate thymidylate synthase inhibitors: gamma-linked L-D, D-D, and D-L dipeptide analogues of 2-desamino-2-methyl-N10-propargyl-5,8-dideazafolic acid (ICI 198583)” (J Med Chem, 1996).

“And” between values parts separate entries of the source, which are not always exact repeats. Equal values may be shown once.

What is called IC50 is the concentration that gives 50% inhibition. Lower therefore signals greater potency. For orientation: Ki means the equilibrium dissociation constant of an inhibitor or competing ligand from its target.

One series concerns WIL2. Description: Inhibitory activity against human W1L2 cell growth. Format: functional, cell-based.
Series [1] deals with L1210. Description: Inhibition of L1210 cell growth. Format: functional, cell-based, Mus musculus.
The target of series [2] is T1, Thymidylate synthase (Mus musculus, UniProt P07607). In words: Inhibition of Thymidylate synthase activity in L1210 cells. Format: cell-based. The essentials:
(§1)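 TS was partially purified from L1210 mouse leukemia cells that overproduce the enzyme through TS gene amplification. Inhibition was assayed with (±)-5,10-methylenetetrahydrofolic acid as cofactor at 200 µM.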

Series [3] concerns L1210 (1565). Description: Inhibitory activity against L1210:1565 cell growth. Format: functional, cell-based, Mus musculus.
The test system of series [4] is L1210 (RD1694). In words: Inhibitory activity against L1210:RD1694 cell growth. Format: functional, cell-based, Mus musculus.
For a further series, the species on record is Mus musculus. In words: Plasma concentration in mice. Format: ADME, organism-based. The following applies: in vivo, read-out: Plasma concentration.
Series [5] concerns the target T1, Thymidylate synthase. In words: Binding affinity against L1210 Thymidylate synthase. The essentials:
as §1

For series [6], the system named is L1210 (RD1694). Description: Inhibitory activity against L1210:RD1694 cell growth. Format: functional, cell-based, Mus musculus.
Series [7] has as its system L1210 (1565). Description: Inhibitory activity against L1210:1565 cell growth. Format: functional, cell-based. The following applies: Mus musculus.
In series [8] the test system is L1210. In words: Inhibitory activity against L1210 cell growth. Format: functional, cell-based, Mus musculus.

T1 sequence (P07607 whole entry): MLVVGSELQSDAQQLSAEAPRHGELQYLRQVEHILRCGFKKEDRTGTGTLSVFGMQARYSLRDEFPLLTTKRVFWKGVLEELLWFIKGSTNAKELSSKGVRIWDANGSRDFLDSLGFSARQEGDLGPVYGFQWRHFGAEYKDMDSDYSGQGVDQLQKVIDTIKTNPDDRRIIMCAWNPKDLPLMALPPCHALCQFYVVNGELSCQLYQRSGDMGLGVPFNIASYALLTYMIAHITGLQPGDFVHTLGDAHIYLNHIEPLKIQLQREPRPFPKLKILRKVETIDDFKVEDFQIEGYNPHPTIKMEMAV

`C#CCN(Cc1ccc2nc(C)nc(O)c2c1)c1ccc(C(=O)N[C@@H](CCC(=O)N[C@@H](CCC(=O)O)C(=O)O)C(=O)O)cc1` [listing 1 of 2 here]: the IC50 in the series on WIL2 (wil2) was 2400 nM; with L1210 [1] (l1210) it was 3400 nM.
Consider `CCN(Cc1ccc2nc(C)nc(O)c2c1)c1ccc(C(=O)N[C@@H](CCC(=O)N[C@H](CCC(=O)O)C(=O)O)C(=O)O)cc1`, for which the IC50 against Thymidylate synthase [2] was 17 nM; in the series on L1210 [1] (Mus musculus, L1210), 3600 nM.
Take `Cc1nc(O)c2cc(CN(C)c3ccc(C(=O)N[C@@H](CCC(=O)N[C@H](CCC(=O)O)C(=O)O)C(=O)O)c(F)c3)ccc2n1`: the half-inhibitory concentration (IC50) is 900 nM in the series with WIL2 (Homo sapiens, WIL2); 21000 nM with L1210 (1565) [3] (Mus musculus, L1210 (1565)); 8.8 nM against Thymidylate synthase [2]; 650 nM with L1210 [1] (Mus musculus, L1210).
Turning to `C#CCN(Cc1ccc2nc(C)nc(O)c2c1)c1ccc(C(=O)N[C@@H](CCC(=O)N[C@@H](C)C(=O)O)C(=O)O)cc1`, the 50% inhibitory concentration (IC50) turned out to be 13 nM against Thymidylate synthase [2]; 620 nM with L1210 [1] (Mus musculus, L1210); 790 nM in the series with L1210 [1] (l1210); 2100 nM with L1210 (RD1694) [4] (Mus musculus, L1210 (RD1694)); 1600 nM with L1210 (RD1694) [4] (l1210 (rd1694)).
Turning to `Cc1nc(O)c2cc(CN(C)c3ccc(C(=O)N[C@@H](CCC(=O)N[C@H](CCC(=O)O)C(=O)O)C(=O)O)cc3)ccc2n1`, the concentration in the series listed under Mus musculus worked out at 17 µM. Moreover, the IC50 was determined as 34 nM against Thymidylate synthase [2] and 3200 nM with L1210 [1] (Mus musculus, L1210).
Consider `C#CCN(Cc1ccc2nc(C)nc(O)c2c1)c1ccc(C(=O)N[C@@H](CCC(=O)NC(Cc2ccccc2)C(=O)O)C(=O)O)cc1` (stereo partly specified), for which the IC50 in the series on L1210 (1565) [3] (Mus musculus, L1210 (1565)) was > 10000 nM; against Thymidylate synthase [2], 30 nM; in the series with L1210 [1] (Mus musculus, L1210) it was 2100 nM.
As to `C#CCN(Cc1cc2c(O)nc(C)nc2cc1C)c1ccc(C(=O)N[C@@H](CCC(=O)N[C@H](CCCC(=O)O)C(=O)O)C(=O)O)c(F)c1`, on Thymidylate synthase [5], the inhibitory constant (Ki) worked out at 0.12 nM. Moreover, the 50% inhibitory concentration (IC50) in the series on WIL2 (Homo sapiens, WIL2) turned out to be 300 nM; with WIL2 (wil2), 190 nM; with L1210 (1565) [3] (Mus musculus, L1210 (1565)), 12000 nM; with L1210 (1565) [3] (l1210 (1565)) it was 8100 nM; at Thymidylate synthase [2] it was 0.56 nM; in the series on L1210 [1] (Mus musculus, L1210), 130 nM.
As to `C#CCN(Cc1ccc2nc(C)nc(O)c2c1)c1ccc(C(=O)N[C@@H](CCC(=O)N[C@@H](Cc2ccccc2)C(=O)O)C(=O)O)cc1`, the IC50 turned out to be 18 nM at Thymidylate synthase [2]; 4400 nM in the series with L1210 [1] (Mus musculus, L1210); 8900 nM in the series on L1210 (RD1694) [6] (Mus musculus, L1210 (RD1694)).
As for `Cc1nc(O)c2cc(CN(C)c3ccc(C(=O)N[C@@H](CCC(=O)N[C@H](CCC(=O)O)C(=O)O)C(=O)O)cc3)c(C)cc2n1`, the IC50 in the series with WIL2 (Homo sapiens, WIL2) was 280 nM; with L1210 (1565) [7], 19000 nM; against Thymidylate synthase [2], 4.6 nM; in the series on L1210 [1] (Mus musculus, L1210), 580 nM.
Consider `C#CCN(Cc1ccc2nc(C)nc(O)c2c1)c1ccc(C(=O)N[C@@H](CCC(=O)N[C@@H](CCCC(=O)O)C(=O)O)C(=O)O)cc1`, for which the half-maximal inhibitory concentration (IC50) in the series on L1210 [1] (Mus musculus, L1210) was 300 nM; in the series on L1210 (RD1694) [6] (Mus musculus, L1210 (RD1694)) it was 2900 nM.
`C#CCN(Cc1ccc2nc(C)nc(O)c2c1)c1ccc(C(=O)N[C@@H](CCC(=O)N[C@H](CCC(=O)O)C(=O)O)C(=O)O)cc1`: the IC50 in the series on WIL2 (Homo sapiens, WIL2) came out at 150 nM; in the series on L1210 (1565) [3] (Mus musculus, L1210 (1565)), 15000 nM; in the series with L1210 (RD1694) [6] (Mus musculus, L1210 (RD1694)) it was 680 nM. For the same compound, the concentration in the series filed under Mus musculus was 34 µM.
Take `C#CCN(Cc1ccc2nc(C)nc(O)c2c1)c1ccc(C(=O)N[C@H](CCC(=O)N[C@H](CCC(=O)O)C(=O)O)C(=O)O)cc1`: the half-inhibitory concentration (IC50) came out at 1400 nM in the series with WIL2 (Homo sapiens, WIL2); 100000 nM in the series on L1210 (1565) [3] (Mus musculus, L1210 (1565)); 1300 nM in the series with L1210 [1] (Mus musculus, L1210).
`C#CCN(Cc1ccc2nc(C)nc(O)c2c1)c1ccc(C(=O)N[C@@H](CCC(=O)N[C@H](CCCC(=O)O)C(=O)O)C(=O)O)cc1`: the half-maximal inhibitory concentration (IC50) was determined as 220 nM in the series on WIL2 (Homo sapiens, WIL2); 80 nM with L1210 [8] (Mus musculus, L1210); 110 nM in the series with L1210 [8] (l1210); 27000 nM with L1210 (1565) [3] (Mus musculus, L1210 (1565)); 440 nM in the series on L1210 (RD1694) [6] (Mus musculus, L1210 (RD1694)); 420 nM in the series on L1210 (RD1694) [4] (Mus musculus, L1210 (RD1694)). The concentration in the series filed under Mus musculus stood at 31 µM.
In the case of `C#CCN(Cc1ccc2nc(C)nc(O)c2c1)c1ccc(C(=O)N[C@@H](CCC(=O)N[C@@H](CCC(=O)O)C(=O)O)C(=O)O)cc1` [listing 2 of 2 here], the half-maximal inhibitory concentration (IC50) in the series with WIL2 (wil2) is 90 nM and 74 nM; in the series with L1210 (1565) [3] (l1210 (1565)) it was 5000 nM; with L1210 [1] (l1210), 160 nM; in the series on L1210 (RD1694) [6] (l1210 (rd1694)) it was 2900 nM.
In the case of `Cc1nc(O)c2cc(CN(C)c3ccc(C(=O)N[C@@H](CCC(=O)N[C@H](CCC(=O)O)C(=O)O)C(=O)O)c(F)c3)c(C)cc2n1`, the IC50 worked out at 2 nM at Thymidylate synthase [2] and 260 nM in the series with L1210 [1] (Mus musculus, L1210).
In the case of `C#CCN(Cc1cc2c(O)nc(C)nc2cc1C)c1ccc(C(=O)N[C@@H](CCC(=O)N[C@H](CCC(=O)O)C(=O)O)C(=O)O)cc1`, the IC50 in the series on WIL2 (Homo sapiens, WIL2) came to 230 nM; with L1210 (1565) [3] (Mus musculus, L1210 (1565)), 7800 nM; on Thymidylate synthase [2], 1.9 nM; in the series on L1210 [1] (Mus musculus, L1210) it was 210 nM.
`C#CCN(Cc1cc2c(O)nc(C)nc2cc1C)c1ccc(C(=O)N[C@@H](CCC(=O)N[C@H](CCC(=O)O)C(=O)O)C(=O)O)c(F)c1` registered a Ki at Thymidylate synthase [5] of 0.19 nM. The IC50 in the series on WIL2 (Homo sapiens, WIL2) was found to be 170 nM; in the series with WIL2 (wil2), 93 nM; in the series on L1210 (1565) [3] (Mus musculus, L1210 (1565)), 6800 nM; with L1210 (1565) [3] (l1210 (1565)) it was 8700 nM; against Thymidylate synthase [2], 0.4 nM; with L1210 [1] (Mus musculus, L1210), 200 nM. For the same compound, the concentration in the series filed under Mus musculus was determined as 32 µM.
For the compound `C#CCN(Cc1ccc2nc(C)nc(O)c2c1)c1ccc(C(=O)N[C@@H](CCC(=O)N[C@H](CCC(=O)O)C(=O)O)C(=O)O)c(F)c1`, the IC50 with WIL2 (Homo sapiens, WIL2) amounted to 220 nM; in the series with L1210 (1565) [3] (Mus musculus, L1210 (1565)) it was 7800 nM; against Thymidylate synthase [2], 1.9 nM; with L1210 [1] (Mus musculus, L1210), 210 nM.
`C#CCN(Cc1ccc2nc(C)nc(O)c2c1)c1ccc(C(=O)N[C@@H](CCC(=O)N[C@H](C)C(=O)O)C(=O)O)cc1`: the 50% inhibitory concentration (IC50) in the series on WIL2 (Homo sapiens, WIL2) is 150 nM; in the series on L1210 (1565) [7], 16000 nM; on Thymidylate synthase [2], 12 nM; in the series with L1210 [1] (Mus musculus, L1210), 430 nM; with L1210 (RD1694) [6] (Mus musculus, L1210 (RD1694)) it was 880 nM.
